Assays:
[1] = biological target: T1, ATP-dependent translocase ABCB1 (Homo sapiens, UniProt P08183); assay: Reversal of human MDR1-mediated multidrug resistance in mouse L5178Y cells expressing MDR1 assessed as forward scatter count measured by cell size ratio at 2 uM after 10 mins by flow cytometry; assay type: cell-based
How it was run: (§1)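 Parental and MDR1-transfected L5178 cells at 2×10^6/mL in serum-free McCoy's 5A. Compound (0.5–20 µM; verapamil 22 µM as positive control) added 10 min at room temperature, then rhodamine 123 20 min at 37 °C. Cells washed twice, resuspended in PBS, flow cytometry on 10,000 cells (FSC, SSC, mean FL-1). FAR = (MDR treated/MDR control)/(parental treated/parental control); single representative experiment.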

[2] = biological target: T1, ATP-dependent translocase ABCB1; assay: Reversal of human MDR1-mediated multidrug resistance in mouse L5178Y cells expressing MDR1 assessed as forward scatter count measured by cell size ratio at 20 uM after 10 mins by flow cytometry; assay type: cell-based; how it was run: as §1
[3] = biological target: T1, ATP-dependent translocase ABCB1; assay: Reversal of human MDR1-mediated multidrug resistance in mouse L5178Y cells expressing MDR1 assessed as side scatter count measured by cell size ratio at 2 uM after 10 mins by flow cytometry; assay type: cell-based; how it was run: as §1
[4] = biological target: T1, ATP-dependent translocase ABCB1; assay: Reversal of human MDR1-mediated multidrug resistance in mouse L5178Y cells expressing MDR1 assessed as side scatter count measured by cell size ratio at 20 uM after 10 mins by flow cytometry; assay type: cell-based; how it was run: as §1
[5] = biological target: T1, ATP-dependent translocase ABCB1; assay: Reversal of human MDR1-mediated multidrug resistance in mouse L5178Y cells expressing MDR1 assessed as mean fluorescence intensity of rhodamine-123 uptake at 2 uM after 10 mins by flow cytometry; assay type: cell-based; how it was run: as §1
[6] = biological target: T1, ATP-dependent translocase ABCB1; assay: Reversal of human MDR1-mediated multidrug resistance in mouse L5178Y cells expressing MDR1 assessed as mean fluorescence intensity of rhodamine-123 uptake at 20 uM after 10 mins by flow cytometry; assay type: cell-based; how it was run: as §1
[7] = biological target: T1, ATP-dependent translocase ABCB1; assay: Reversal of human MDR1-mediated multidrug resistance in mouse L5178Y cells expressing MDR1 assessed as fluorescence activity ratio at 2 uM after 10 mins by rhodamine-123 exclusion test; assay type: cell-based; how it was run: as §1
[8] = biological target: T1, ATP-dependent translocase ABCB1; assay: Reversal of human MDR1-mediated multidrug resistance in mouse L5178Y cells expressing MDR1 assessed as fluorescence activity ratio at 20 uM after 10 mins by rhodamine-123 exclusion test; assay type: cell-based; how it was run: as §1
L5178Y [9] = assay: Antiproliferative activity against mouse L5178Y cells after 72 hrs by MTT assay; assay type: functional; conditions: read-out: ID50 (the source's name)
How it was run: (§2)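 L5178 mouse T-cell lymphoma cells, parental or transfected with human MDR1 via pHa MDR1/A retrovirus. Transfected cells were kept under 60 ng/mL colchicine. Cells grew in McCoy's 5A with 10% heat-inactivated horse serum at 37 °C, 5% CO2. 1×10^4 cells/well with rising compound concentrations, 72 h at 37 °C. MTT 4 h, SDS 10% overnight, OD 550 nm (ref 630 nm). % inhibition vs cell/medium controls; ID50 mean ± SD of three experiments.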

L5178Y [10] = assay: Antiproliferative activity against multidrug resistance mouse L5178Y cells expressing human MDR1 after 72 hrs by MTT assay; assay type: functional; conditions: read-out: ID50 (the source's name); how it was run: as §2
L5178Y [11] = assay: Potentiation of doxorubicin-induced anticancer activity against mouse L5178Y cells expressing MDR1 assessed as fractional inhibitory concentration after 72 hrs by checkerboard microplate assay; assay type: functional
How it was run: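 Checkerboard combination on MDR1-transfected L5178 lymphoma cells: doxorubicin diluted along one plate axis, resistance modifier along the other; 5×10^4 cells/well; 72 h at 37 °C in CO2 incubator; growth read by MTT staining. FIC = ID50 in combination/ID50 alone for each agent; summed FIX <0.5 synergism, 0.51–1 additive, 1–2 indifferent, >2 antagonism.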

[12] = Octanol-water partition coefficient, log D of the compound; assay type: physicochemical
L5178Y [13] = assay: Reversal of multidrug resistance in mouse L5178Y cells assessed as mean fluorescence intensity of rhodamine-123 uptake after 10 mins by flow cytometry; assay type: functional; how it was run: as §1
L5178Y [14] = assay: Reversal of human MDR1-mediated multidrug resistance in mouse L5178Y cells expressing MDR1 assessed as mean fluorescence intensity of rhodamine-123 uptake after 10 mins by flow cytometry; assay type: functional; how it was run: as §1
[15] = biological target: T1, ATP-dependent translocase ABCB1; assay: Reversal of human MDR1-mediated multidrug resistance in mouse L5178Y cells expressing MDR1 assessed as forward scatter count measured by cell size ratio at 0.5 uM after 10 mins by flow cytometry; assay type: cell-based; how it was run: as §1
[16] = biological target: T1, ATP-dependent translocase ABCB1; assay: Reversal of human MDR1-mediated multidrug resistance in mouse L5178Y cells expressing MDR1 assessed as forward scatter count measured by cell size ratio at 1 uM after 10 mins by flow cytometry; assay type: cell-based; how it was run: as §1
[17] = biological target: T1, ATP-dependent translocase ABCB1; assay: Reversal of human MDR1-mediated multidrug resistance in mouse L5178Y cells expressing MDR1 assessed as side scatter count measured by cell size ratio at 0.5 uM after 10 mins by flow cytometry; assay type: cell-based; how it was run: as §1
[18] = biological target: T1, ATP-dependent translocase ABCB1; assay: Reversal of human MDR1-mediated multidrug resistance in mouse L5178Y cells expressing MDR1 assessed as side scatter count measured by cell size ratio at 1 uM after 10 mins by flow cytometry; assay type: cell-based; how it was run: as §1
[19] = biological target: T1, ATP-dependent translocase ABCB1; assay: Reversal of human MDR1-mediated multidrug resistance in mouse L5178Y cells expressing MDR1 assessed as mean fluorescence intensity of rhodamine-123 uptake at 0.5 uM after 10 mins by flow cytometry; assay type: cell-based; how it was run: as §1
[20] = biological target: T1, ATP-dependent translocase ABCB1; assay: Reversal of human MDR1-mediated multidrug resistance in mouse L5178Y cells expressing MDR1 assessed as mean fluorescence intensity of rhodamine-123 uptake at 1 uM after 10 mins by flow cytometry; assay type: cell-based; how it was run: as §1
[21] = biological target: T1, ATP-dependent translocase ABCB1; assay: Reversal of human MDR1-mediated multidrug resistance in mouse L5178Y cells expressing MDR1 assessed as fluorescence activity ratio at 0.5 uM after 10 mins by rhodamine-123 exclusion test; assay type: cell-based; how it was run: as §1
[22] = biological target: T1, ATP-dependent translocase ABCB1; assay: Reversal of human MDR1-mediated multidrug resistance in mouse L5178Y cells expressing MDR1 assessed as fluorescence activity ratio at 1 uM after 10 mins by rhodamine-123 exclusion test; assay type: cell-based; how it was run: as §1
L5178Y [23] = assay: Reversal of human MDR1-mediated multidrug resistance in mouse L5178Y cells expressing MDR1 fluorescence activity ratio of rhodamine-123 uptake after 10 mins by flow cytometry

T1 sequence (P08183 whole entry): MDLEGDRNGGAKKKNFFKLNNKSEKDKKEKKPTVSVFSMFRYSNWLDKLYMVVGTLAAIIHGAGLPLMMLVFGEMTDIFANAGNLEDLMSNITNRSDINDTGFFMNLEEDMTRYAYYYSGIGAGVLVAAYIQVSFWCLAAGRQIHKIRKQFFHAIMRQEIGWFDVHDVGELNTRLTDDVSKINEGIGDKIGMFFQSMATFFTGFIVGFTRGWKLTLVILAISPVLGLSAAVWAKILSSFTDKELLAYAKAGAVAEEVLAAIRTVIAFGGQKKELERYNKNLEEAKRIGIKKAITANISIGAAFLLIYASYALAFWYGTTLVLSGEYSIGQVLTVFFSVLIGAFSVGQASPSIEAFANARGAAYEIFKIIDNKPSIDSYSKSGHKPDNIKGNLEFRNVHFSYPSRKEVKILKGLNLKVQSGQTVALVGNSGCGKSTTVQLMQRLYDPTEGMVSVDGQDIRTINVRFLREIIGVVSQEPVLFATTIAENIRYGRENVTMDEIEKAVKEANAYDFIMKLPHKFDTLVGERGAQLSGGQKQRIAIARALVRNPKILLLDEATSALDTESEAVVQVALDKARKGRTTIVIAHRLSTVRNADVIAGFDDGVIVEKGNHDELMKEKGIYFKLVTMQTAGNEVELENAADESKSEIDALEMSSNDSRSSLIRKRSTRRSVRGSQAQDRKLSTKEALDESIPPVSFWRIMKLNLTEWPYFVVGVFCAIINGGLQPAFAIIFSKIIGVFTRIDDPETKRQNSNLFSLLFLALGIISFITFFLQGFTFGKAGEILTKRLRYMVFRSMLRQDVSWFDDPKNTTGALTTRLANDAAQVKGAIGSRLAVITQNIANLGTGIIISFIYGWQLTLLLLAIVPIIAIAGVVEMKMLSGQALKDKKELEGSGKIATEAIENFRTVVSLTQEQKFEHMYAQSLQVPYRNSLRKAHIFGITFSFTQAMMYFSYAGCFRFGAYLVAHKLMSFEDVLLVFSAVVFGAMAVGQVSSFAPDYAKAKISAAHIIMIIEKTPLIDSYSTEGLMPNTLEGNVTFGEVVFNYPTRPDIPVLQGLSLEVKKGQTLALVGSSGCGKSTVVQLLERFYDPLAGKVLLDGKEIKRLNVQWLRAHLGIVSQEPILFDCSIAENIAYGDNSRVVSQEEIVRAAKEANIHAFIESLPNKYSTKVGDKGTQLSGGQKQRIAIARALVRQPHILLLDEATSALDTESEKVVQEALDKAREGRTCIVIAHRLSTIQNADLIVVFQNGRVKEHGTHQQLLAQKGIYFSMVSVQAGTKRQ

| Compound | Activity [1] | Activity [2] | Activity [3] | Activity [4] | Activity [5] | Activity [6] | Activity [7] | Activity [8] | logD [12] | IC50 (L5178Y [9]) | IC50 (L5178Y [10]) | fractional inhibitory concentration index (FICI) (L5178Y [11]) | Activity (L5178Y [13]) | Activity (L5178Y [14]) | further results |
| --- | --- | --- | --- | --- | --- | --- | --- | --- | --- | --- | --- | --- | --- | --- | --- |
| CO[C@H]1C=C2[C@@H](CC[C@H](O)C2(C)C)[C@]2(C)CC[C@]3(C)[C@@H]([C@H](C)C[C@H](C=C(C)C)OC(C)=O)CC[C@@]3(C)[C@H]12 [KARAVOATE A] | 470.2 | 518.1 | 254.9 | 222.4 | 671.2 | 612.7 | 35.2 | 34.2 | 8 | 26 µM | 34.8 µM | 0.44 |  |  |  |
| COC(C)(C)/C=C/C[C@@H](C)[C@H]1CC[C@@]2(C)[C@@H]3[C@@H](O[C@H]4O[C@@H](CO)[C@H](O)[C@H](O)[C@@H]4O)C=C4[C@@H](CC[C@H](O)C4(C)C)[C@]3(C)CC[C@]12C [BALSAMINOSIDE A] | 429.6 | 441.6 | 253.8 | 249.7 | 19 | 1171.1 | 1.45 | 89.4 | 5.3 | 8.3 µM | 20.8 µM | 0.37 | 959.5 | 10.6 |  |
| COC(C)(C)/C=C/C[C@@H](C)[C@H]1CC[C@@]2(C)[C@@H]3[C@@H](O)C=C4[C@@H](CC[C@H](O)[C@]4(C)CO)[C@]3(C)CC[C@]12C [BALSAMINAGENIN B] | 428.7 | 454.4 | 261.1 | 238.6 | 78.4 | 1365.1 | 5.98 | 104.2 | 5.8 | 15.4 µM | 16.8 µM | 0.18 | 959.5 | 10.6 |  |
| COc1ccc(CCN(C)CCCC(C#N)(c2ccc(OC)c(OC)c2)C(C)C)cc1OC (stereo unspecified) [VERAPAMIL] |  |  |  |  |  |  |  |  |  |  |  |  |  | 97.1 | FAR (L5178Y [23]): 7.4 |
| CCC(=O)O[C@@H](C=C(C)C)C[C@@H](C)[C@H]1CC[C@@]2(C)[C@@H]3[C@@H](OC)C=C4[C@@H](CC[C@H](O)C4(C)C)[C@]3(C)CC[C@]12C [KARAVOATE C] | 466.3 | 481.3 | 249.9 | 242.5 | 30.3 | 726.8 | 1.7 | 40.6 | 8.3 | 41.4 µM | 43.5 µM |  |  |  |  |

Now from value to compound, other results behind:

| Activity [1] | Activity [2] | Activity [3] | Activity [4] | Activity [5] | Activity [6] | Activity [7] | Activity [8] | logD [12] | Compound | IC50 (L5178Y [9]) | IC50 (L5178Y [10]) | fractional inhibitory concentration index (FICI) (L5178Y [11]) | Activity (L5178Y [13]) | Activity (L5178Y [14]) | further results |
| --- | --- | --- | --- | --- | --- | --- | --- | --- | --- | --- | --- | --- | --- | --- | --- |
| 468.8 | 551.8 | 215.4 | 206.8 | 365.7 | 399.5 | 42.1 | 46 | 7.3 | CO[C@H]1C=C2[C@@H](CC[C@H](O)C2(C)C)[C@]2(C)CC[C@]3(C)[C@@H]([C@H](C)C[C@@H](O)C=C(C)C)CC[C@@]3(C)[C@H]12 [KARAVELAGENIN C] | 6.3 µM | 16.8 µM | 0.28 | 1034.3 | 9.5 | Activity [15]: 456.4; Activity [16]: 460.7; Activity [17]: 215.3; Activity [18]: 217.8; Activity [19]: 12.7; Activity [20]: 130; Activity [21]: 1.5; Activity [22]: 15 |
| 448.7 | 461.9 | 235.9 | 236.3 | 18 | 388.7 | 1 | 21.7 | 8.7 | CCCC(=O)O[C@@H](C=C(C)C)C[C@@H](C)[C@H]1CC[C@@]2(C)[C@@H]3[C@@H](OC)C=C4[C@@H](CC[C@H](O)C4(C)C)[C@]3(C)CC[C@]12C [KARAVOATE E] | 51 µM | 73.8 µM |  |  |  |  |
| 441.8 | 447.4 | 261.2 | 257.6 | 13.95 | 579.8 | 1.07 | 44.3 | 5.2 | C[C@H](C/C=C/C(C)(C)O)[C@H]1CC[C@@]2(C)[C@@H]3[C@@H](O)C=C4[C@@H](CC[C@H](O)[C@]4(C)CO)[C@]3(C)CC[C@]12C [BALSAMINAGENIN A] | 19.5 µM | 25.9 µM |  | 959.5 | 10.6 |  |
| 454.9 | 462.9 | 247 | 249.3 | 102.1 | 671.2 | 5.7 | 37.5 | 8.6 | CO[C@H]1C=C2[C@@H](CC[C@H](OC(C)=O)C2(C)C)[C@]2(C)CC[C@]3(C)[C@@H]([C@H](C)C[C@H](C=C(C)C)OC(C)=O)CC[C@@]3(C)[C@H]12 [KARAVOATE B] | 48.8 µM | 60.2 µM |  |  |  |  |
| 454 | 463.1 | 237.9 | 230.8 | 16.2 | 42.3 | 0.9 | 2.4 | 8.9 | CCC(=O)O[C@H]1CC[C@@H]2C(=C[C@H](OC)[C@@H]3[C@@]2(C)CC[C@]2(C)[C@@H]([C@H](C)C[C@H](C=C(C)C)OC(=O)CC)CC[C@@]32C)C1(C)C [KARAVOATE D] | > 133 µM | > 133 µM |  |  |  |  |

From ChEMBL document CHEMBL1152588, “New potent P-glycoprotein modulators with the cucurbitane scaffold and their synergistic interaction with doxorubicin on resistant cancer cells” (Bioorg Med Chem, 2009)
